Screens: PubChem, several laboratories
This is a sample that favours compounds with a hit; in the whole collection about 3.8% have one here.
CHO parental Ca – counter-screen: ATP calcium response change in parental CHO cells | parental CHO-K1, ATP-induced calcium, Fluo-8 fluorescence | inhibition, % at 5.6 µM | 330,000 compounds, 0.63% hits;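 active = inhibition above that plate's mean sample inhibition plus 3 SD, cut at about 26% in these data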;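 note: 0% = ATP-challenged DMSO wells and 100% = DMSO wells without ATP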
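Test system: parental CHO cells; detection: calcium-sensitive Fluo-8 fluorescence; evaluation: percent inhibition of calcium signal; also added: ATP as calcium-mobilizing challenge; repeats: one well per compound; control set: ATP-challenged DMSO wells low, unchallenged DMSO wells high; compound: single nominal dose of 5.6 µM per compound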
OX1R antag-1 – antagonists of human orexin 1 receptor (OX1R); OX1R-expressing cells, FRET antagonist read-out; O43613; inhibition, % at 6.6 µM; 330,000 compounds, 1.8% hits; in the data active = inhibition mostly above about 38%, no sharp cut-off; inactive = mostly below about 40%;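 note: 0% = agonist challenge alone and 100% = reference antagonist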
Target sequence (O43613 whole entry, looked up): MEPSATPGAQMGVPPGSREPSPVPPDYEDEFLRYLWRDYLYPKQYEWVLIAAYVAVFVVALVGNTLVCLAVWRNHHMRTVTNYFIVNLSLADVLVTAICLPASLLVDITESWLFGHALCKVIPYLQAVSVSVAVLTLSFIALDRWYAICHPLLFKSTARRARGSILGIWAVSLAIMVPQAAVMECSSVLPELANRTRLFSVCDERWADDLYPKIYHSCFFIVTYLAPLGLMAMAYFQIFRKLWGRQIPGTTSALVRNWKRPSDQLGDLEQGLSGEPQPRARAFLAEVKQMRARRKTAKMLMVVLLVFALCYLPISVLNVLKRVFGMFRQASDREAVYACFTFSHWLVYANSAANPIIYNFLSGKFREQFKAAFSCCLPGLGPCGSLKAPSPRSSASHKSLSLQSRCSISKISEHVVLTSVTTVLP
OX1R antag-2 – blocks the human orexin 1 receptor | O43613 | CHO/OX1R cells, Fluo-8 calcium fluorescence, orexin A | inhibition, % at 5 µM | 330,000 compounds, 0.43% hits | AID 434989;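 active = inhibition above its plate's threshold, mean inhibition of all tested compounds on the plate plus 3 SD, cut at about 37% in these data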;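 note: 0% = orexin A challenge wells and 100% = SB-334867-A antagonist wells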
GPR7 antagonist – human neuropeptides B/W receptor 1 antagonism; P48145; 290,000 compounds, 1.1% hits; GPR7-expressing cells, fluorescence antagonist assay; inhibition, % at 4.4 µM; in the data active = inhibition above about 16%, passing the limit was not always enough;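 note: cells stimulated with the agonist NPW; 0% = agonist with vehicle and 100% = vehicle without agonist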
MPTP block – blocks calcium-induced mitochondrial swelling | isolated mouse mitochondria, Ca2+ swelling absorbance, 30 min | inhibition, % at 10 µM | 360,000 compounds, 1.4% hits | AID 602449;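 active = inhibition of 50% or more, scaled per plate between neutral and stimulator controls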;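 note: 0% = DMSO wells given calcium and 100% = 1 mM EGTA wells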
MPTP counter – Rhodamine 123 counter-screen of mitochondrial pore hits. shares compounds with MPTP block. isolated mitochondria, membrane potential, Rhodamine 123 fluorescence. inhibition, % at 10 µM. 5,000 compounds, 78% hits; in the data active = inhibition above about 22%;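 note: 0% = DMSO vehicle and 100% = positive control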
MPTP abs DR – MPTP inhibition, dose response swelling confirmation | isolated mitochondria swelling, absorbance | IC50, µM | 780 compounds, 58% hits | shares compounds with MPTP block; in the data active = IC50 below about 20 µM
MPTP cs DR – counter-screen for mitochondrial permeability transition pore inhibitors, dose response; AID 651564; shares compounds with MPTP block; 780 compounds, 49% hits; IC50, µM; isolated mitochondria counterscreen, fluorescence read-out; in the data active = IC50 below about 80 µM
* marks the source's active call; other numbers are inactive results.

Screening Cc1ccc(-c2nc(=S)c3c(n2Cc2cccnc2)CC(C)(C)OC3)cc1 returned CHO parental Ca -25.9, OX1R antag-1 7.7, OX1R antag-2 -3.5, GPR7 antagonist 0.7 and MPTP block 2.8.
COc1ccccc1N1CCN(CC(=O)Nc2cccc(F)c2)CC1 was read as CHO parental Ca -17.9, OX1R antag-1 1.6, OX1R antag-2 -9.2, GPR7 antagonist -4.3 and MPTP block -0.7.
Screening O=C(CSc1nc2ccccc2c(=O)[nH]1)Nc1ccc(N2CCOCC2)c(Cl)c1 returned CHO parental Ca -7.7, OX1R antag-1 15.8, OX1R antag-2 -13.7, GPR7 antagonist -10.9 and MPTP block 1.9.
For Cc1cc(=O)oc2cc(NC(=O)c3ccnn3C)ccc12 the results were CHO parental Ca -8.0, OX1R antag-1 10.8, OX1R antag-2 -8.8, GPR7 antagonist -1.3 and MPTP block -2.0.
Screening COC(=O)c1cccc(NC(=O)Nc2ccc(Cl)cc2Cl)c1 returned CHO parental Ca -19.8, OX1R antag-1 26.6, OX1R antag-2 -14.6, GPR7 antagonist -13.4, MPTP block 84.2* and MPTP counter 75.3*.
Screening N#C/C(=C(/O)COc1ccccc1)c1nc2ccccc2s1 returned CHO parental Ca 2.1, OX1R antag-1 33.0, OX1R antag-2 -0.2, GPR7 antagonist -16.3, MPTP block 84.2* and MPTP counter 81.3*.
`Cc1c(Cl)cccc1NC(=O)Cn1nc(C)n2cccc2c1=O` gave CHO parental Ca -10.8, OX1R antag-1 -2.3, OX1R antag-2 -18.4, GPR7 antagonist -3.1 and MPTP block -0.8.
Screening COc1cccc(/C=N/n2nnnc2N)c1OCC#N returned CHO parental Ca -5.2, OX1R antag-1 2.7, OX1R antag-2 -7.4 and MPTP block 2.9.
Screening CC(=O)c1ccc(OCc2cc(C(=O)N(C)Cc3nc4c(C)cccc4[nH]3)no2)cc1 returned CHO parental Ca -10.9, OX1R antag-1 26.5, OX1R antag-2 -26.9, GPR7 antagonist -8.8 and MPTP block 0.1.
Screening CCOc1ccccc1N1CCN(CC(=O)Nc2nccs2)CC1 returned MPTP block 0.6.
`CC1CN(c2nc3ccccc3nc2SCC(=O)Nc2ccc(F)cc2)CC(C)O1` (configuration not stated) gave CHO parental Ca -18.0, OX1R antag-1 -1.0, OX1R antag-2 -31.1, GPR7 antagonist -5.9 and MPTP block 0.1.
`O=C(Nc1ccc(F)cc1)Nc1csc2ccccc12` gave CHO parental Ca 12.2, OX1R antag-1 28.6, OX1R antag-2 18.1, GPR7 antagonist 8.2, MPTP block 75.3* and MPTP counter 90.5*.
For COC(=O)c1ccccc1S(=O)(=O)N1CCC(C(=O)Nc2ccc(N3CCOCC3)cc2)CC1 the results were CHO parental Ca -1.9, OX1R antag-1 3.0, OX1R antag-2 -6.7 and MPTP block 0.9.
`CC(O)(c1ccncc1)c1nc(-c2cccc(C(F)(F)F)c2)cs1` (configuration not stated) gave MPTP block 90.5* and MPTP counter 96.2*.
Screening CCCCn1c2c(c(=N)c3c1CCC3)CCC2 returned CHO parental Ca -10.0, OX1R antag-1 13.3, OX1R antag-2 -15.4, GPR7 antagonist 8.9 and MPTP block -9.7.
For CCCN(Cc1ccccc1)C(=S)Nc1cccc(C(F)(F)F)c1 the results were CHO parental Ca -17.0, OX1R antag-1 16.2, OX1R antag-2 -34.6, GPR7 antagonist 7.9, MPTP block 59.9* and MPTP counter 63.3*.
Screening CCOC(=O)c1ccc(Nc2nnc(C(C)(C)C)c(=O)[nH]2)cc1 returned CHO parental Ca -5.2, OX1R antag-1 7.5, OX1R antag-2 -16.6, GPR7 antagonist -8.2, MPTP block 92.7* and MPTP counter 83.1*.
CC[C@H](C)[C@@H](C(=O)NCCCCCCCCCCC(=O)N1CCN(C(=O)OC(C)(C)C)CC1)n1cc(CCCCCNC(=O)OC(C)(C)C)nn1 was read as CHO parental Ca 42.5*, OX1R antag-1 13.2, OX1R antag-2 31.8, MPTP block 86.8* and MPTP counter 22.1*.
O=C1CC(c2ccccc2)=NN1c1nc(-c2ccccc2)cs1 was read as CHO parental Ca -24.4, OX1R antag-1 14.3, OX1R antag-2 -25.3, GPR7 antagonist -18.2, MPTP block 67.2* and MPTP counter 41.9*.
`COCc1cc(C)nc(OCC(=O)N/N=C/c2cc(C)n(-c3c(C)cccc3C)c2C)c1C#N` gave CHO parental Ca -16.5, OX1R antag-1 14.4, OX1R antag-2 -25.4, GPR7 antagonist -7.6, MPTP block 55.5*, MPTP counter 0.5, MPTP abs DR 7.89* and MPTP cs DR >80.
CCCCCn1nc(C(=O)OCc2nnc(-c3ccccc3)o2)c2ccccc2c1=O was read as CHO parental Ca -21.7, OX1R antag-1 25.6, OX1R antag-2 -18.9 and MPTP block 1.5.
Screening Fc1ccc(CCNC(=S)Nc2ccc(F)c(Cl)c2)cc1 returned CHO parental Ca 31.9*, OX1R antag-1 65.0, OX1R antag-2 29.7, GPR7 antagonist 3.9, MPTP block 102.6* and MPTP counter 95.1*.
O=[N+]([O-])c1cccc(NC(=S)NCCc2ccccc2)c1 was read as CHO parental Ca 17.2, OX1R antag-1 52.9*, OX1R antag-2 -19.6, GPR7 antagonist -5.0, MPTP block 95.2* and MPTP counter 95.6*.
`CC(=O)N1CCN(C(=S)c2ccc([N+](=O)[O-])cc2)CC1` gave CHO parental Ca 1.3, OX1R antag-1 76.3, OX1R antag-2 -9.3, GPR7 antagonist -17.1, MPTP block 119.1*, MPTP counter 0.2, MPTP abs DR >100 and MPTP cs DR >80.
For CCc1ccc(S(=O)(=O)NCCc2csc(-c3ccccc3)n2)s1 the results were CHO parental Ca -0.7, OX1R antag-1 40.8*, OX1R antag-2 45.4, GPR7 antagonist 4.5, MPTP block 69.1* and MPTP counter 80.8*.
For O=C(Nc1ccc2c(c1)CCC2)Nc1ccc(F)cc1F the results were CHO parental Ca 20.9, OX1R antag-1 35.5, OX1R antag-2 -0.6, GPR7 antagonist 4.8 and MPTP block 11.9.
`CC(=O)Nc1c(C(=O)NCc2ccccc2)nnn1Cc1ccccc1` gave CHO parental Ca -9.5, OX1R antag-1 35.4, OX1R antag-2 -19.0, GPR7 antagonist 6.0 and MPTP block 1.5.
For CC(C)Nc1ccc(Nc2ccnc3cc4ccccc4cc23)cc1 the results were CHO parental Ca -4.8, OX1R antag-1 37.7, OX1R antag-2 -11.0, GPR7 antagonist 6.2, MPTP block 68.4* and MPTP counter 69.7*.
